The other results are listed elsewhere or left out. Unmarked numbers belong to inactive results. Active and inactive are the calls of the source.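 Rule for the calls, unless noted: active = mean percent inhibition of duplicate wells above the buffer-only control mean plus 3 SD of those controls; inactive = the rest.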

The target in assay [1] is Potassium voltage-gated channel subfamily KQT member 1 (Homo sapiens) (UniProt P51787). The assay is described as follows: blockers of human KCNQ1 channel – cell-based, Tl flux, duplicate, confirmation (AID 588353;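 active = primary screen active, with duplicate mean exceeding buffer control mean plus 3 SD of buffer wells, cut at about 28% in these data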;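 note: 0% = buffer control ratio and 100% = XE991 inhibitor control ratio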). Conditions: KCNQ1 cell line, FluxOR thallium flux fluorescence, at 10 µM, active compounds read high. Summed up:
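Material: KCNQ1 CHO cells; also added: Thallium-potassium depolarizing stimulus buffer; timing: dye loading 90 min, compound 20 min, both room temperature; signal: FluxOR thallium flux fluorescence, 10 s baseline plus 110 s; evaluation: percent inhibition relative to buffer and XE991; benchmarks: buffer and XE991; repeats: duplicates, mean used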

Assay [2] in a line: nonspecific activity in CHO-K1 cells without KCNQ1 – parental CHO cells, Tl flux, counter-screen for KCNQ1 inhibitor project (AID 588366;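 active = mean of duplicate thallium-flux fluorescence ratios in parental host cells more than 5 SD below the buffer control mean, cut at about 0.38 in these data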;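 note: ratio is peak minus minimum fluorescence divided by baseline fluorescence; actives read low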). Particulars: parental CHO-K1, FluxOR thallium flux fluorescence ratio; at 10 µM; active compounds read low; zero means no signal rise above baseline. The essentials:
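Assay system: CHO-K1 parental line without KCNQ1; Control set: buffer-only controls; Detection: kinetic Tl+ flux fluorescence with FluxOR dye; Schedule: FluxOR dye loading 90 min, compound exposure 20 min, room temperature.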
A general note: A counterscreen serves to expose hits that act by an unwanted route or on another target.

The target in assay [3] is Potassium voltage-gated channel subfamily KQT member 2 (Rattus norvegicus) (UniProt O88943). Nature of the assay: block of rat KCNQ2 potassium channel – cell-based, selectivity assay for KCNQ1 inhibitor project (AID 651746;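 active = mean percent inhibition of the KCNQ2 thallium signal more than 5 SD above the buffer-only control wells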;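 for inhibition: 0% = buffer control wells and 100% = XE-991 inhibitor control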). Particulars: KCNQ2 cells, FluxOR thallium flux fluorescence, at 10 µM; active compounds read high.
Assay [4] has as its target Potassium voltage-gated channel subfamily E member 1 (Homo sapiens) + Potassium voltage-gated channel subfamily KQT member 1 (Homo sapiens) (UniProt P15382+P51787). The assay is described as follows: block of human IKs channel complex – CHO-K1 cells, thallium flux, FluxOR, selectivity assay for KCNQ1 inhibitor project (AID 652147).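 For inhibition: 0% = buffer only wells and 100% = XE-991 inhibitor control.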 Particulars: KCNQ1/KCNE1 cells, FluxOR thallium flux fluorescence, at 10 µM; active compounds read high. The essentials:
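System – KCNQ1/KCNE1 cells · Also added – depolarizing thallium/potassium stimulus, 5x stock with 12.5 mM Tl2SO4 and K2SO4 · Incubation – dye 90 min and compound 20 min at room temperature · Signal – kinetic FluxOR thallium-sensitive fluorescence, 1 Hz sampling, 150 s post-stimulus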

Sequence of Potassium voltage-gated channel subfamily E member 1 (Homo sapiens) + Potassium voltage-gated channel subfamily KQT member 1 (Homo sapiens) (P51787 whole entry, looked up): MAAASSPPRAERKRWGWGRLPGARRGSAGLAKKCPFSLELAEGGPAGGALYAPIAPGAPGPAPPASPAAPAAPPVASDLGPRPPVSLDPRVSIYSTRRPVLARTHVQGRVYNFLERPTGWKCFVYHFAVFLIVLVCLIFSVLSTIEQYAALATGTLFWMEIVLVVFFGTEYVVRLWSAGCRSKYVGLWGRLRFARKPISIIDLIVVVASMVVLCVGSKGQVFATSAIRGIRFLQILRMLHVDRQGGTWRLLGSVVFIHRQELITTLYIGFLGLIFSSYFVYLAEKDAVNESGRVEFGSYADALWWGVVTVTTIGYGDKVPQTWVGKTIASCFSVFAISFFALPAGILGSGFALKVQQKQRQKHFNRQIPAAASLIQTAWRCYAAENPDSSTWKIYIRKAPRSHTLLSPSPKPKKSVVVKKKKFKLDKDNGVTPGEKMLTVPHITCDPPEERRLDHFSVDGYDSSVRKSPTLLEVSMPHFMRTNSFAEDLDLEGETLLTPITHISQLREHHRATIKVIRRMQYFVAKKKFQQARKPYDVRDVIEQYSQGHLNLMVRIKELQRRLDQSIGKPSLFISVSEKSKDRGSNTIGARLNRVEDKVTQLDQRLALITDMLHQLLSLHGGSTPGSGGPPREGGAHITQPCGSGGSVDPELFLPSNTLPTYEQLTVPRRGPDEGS
Sequence of Potassium voltage-gated channel subfamily KQT member 1 (Homo sapiens) (P51787 whole entry, looked up): as above
Sequence of Potassium voltage-gated channel subfamily KQT member 2 (Rattus norvegicus) (O88943 whole entry, looked up): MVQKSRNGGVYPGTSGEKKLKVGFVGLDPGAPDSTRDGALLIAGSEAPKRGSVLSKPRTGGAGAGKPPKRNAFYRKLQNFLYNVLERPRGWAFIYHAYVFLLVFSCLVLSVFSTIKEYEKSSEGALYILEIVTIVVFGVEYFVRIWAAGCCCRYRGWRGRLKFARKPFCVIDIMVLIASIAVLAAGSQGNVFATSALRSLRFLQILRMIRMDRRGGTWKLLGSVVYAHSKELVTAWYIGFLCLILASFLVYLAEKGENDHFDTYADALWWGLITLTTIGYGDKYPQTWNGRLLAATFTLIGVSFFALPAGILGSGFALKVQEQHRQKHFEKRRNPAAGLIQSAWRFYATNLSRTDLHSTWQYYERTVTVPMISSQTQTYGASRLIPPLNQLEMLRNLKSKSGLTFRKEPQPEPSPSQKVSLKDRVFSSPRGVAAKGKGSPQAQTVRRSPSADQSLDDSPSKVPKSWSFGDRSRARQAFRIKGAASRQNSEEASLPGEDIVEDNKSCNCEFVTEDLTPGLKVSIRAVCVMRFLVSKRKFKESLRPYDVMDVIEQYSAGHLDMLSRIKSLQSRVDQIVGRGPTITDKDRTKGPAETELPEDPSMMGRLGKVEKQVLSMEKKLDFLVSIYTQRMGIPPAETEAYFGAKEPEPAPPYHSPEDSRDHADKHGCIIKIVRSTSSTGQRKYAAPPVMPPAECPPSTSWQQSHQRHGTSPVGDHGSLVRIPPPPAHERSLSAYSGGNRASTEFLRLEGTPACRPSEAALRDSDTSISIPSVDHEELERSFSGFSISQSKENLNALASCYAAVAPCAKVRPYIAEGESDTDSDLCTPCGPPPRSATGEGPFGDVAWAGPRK

Take `Cc1cccc(CSc2ccc(-c3cccs3)nn2)c1`: the inhibition in assay [1] is 78% (active); in assay [3] it was 114% (active); in assay [4], 112% (active). Moreover, in assay [2], the fluorescence ratio (Tl flux) is 0.42.
Consider `Cc1nn(C)cc1N1C(=O)c2cccc3c(N)ccc(c23)C1=O`, for which the fluorescence ratio (Tl flux) in assay [2] was 0.006 (active). The compound was classed as inactive in assay [3] and in assay [4].
As for `Cn1nc(-c2ccc(Cl)cc2)c2cc(C(=O)NCc3ccco3)sc21`, the inhibition is 70.5% (active) in assay [1] and 103% (active) in assay [3]. Further, the fluorescence ratio (Tl flux) in assay [2] is 0.454. The result in assay [4] was inactive.
`Cc1ccc(S(=O)(=O)Nc2ccc3ncccc3c2)cc1`: the inhibition in assay [1] is 76.5% (active). The fluorescence ratio (Tl flux) in assay [2] was 0.499. In addition, the compound was called inactive in assay [3] and in assay [4].
With `Cc1cccc(NC(=S)Nc2ccc(Cl)c(Cl)c2)c1`, the inhibition in assay [1] is 49% (active). Besides, in assay [2], the fluorescence ratio (Tl flux) was 0.565. Further, the compound was called inactive in assay [3] and in assay [4].
For `COc1ccc(C(=O)NC2CCCc3c2cnn3-c2cccc(C)c2C)c(OC)n1` (stereo not drawn), the inhibition in assay [1] is 132% (active); in assay [3] it was 127% (active); in assay [4] it was 184% (active). The fluorescence ratio (Tl flux) in assay [2] was 0.296 (active).
Regarding `Cc1cc2nc3c(=O)n(Cc4ccccc4)c(=O)[nH]c3nc2cc1N`, the inhibition in assay [1] was 93% (active); in assay [4], 110% (active). Also, the fluorescence ratio (Tl flux) in assay [2] was 0.332 (active). The outcome in assay [3] was inactive.
As for `CC1CCC2(CC1)NC(=O)N(CC(=O)c1cccn1C)C2=O` (stereo not drawn), in assay [1], the inhibition was 31% (active). For the same compound, the fluorescence ratio (Tl flux) in assay [2] was 0.503. The result in assay [3] and in assay [4] was inactive.
Regarding `Fc1cc(Br)ccc1NC(=S)Nc1cccnc1`, in assay [1], the inhibition is 33% (active). Also, in assay [2], the fluorescence ratio (Tl flux) is 0.539. Further, the outcome in assay [3] and in assay [4] was inactive.
`FC(F)Oc1ccc(NC(=S)NCc2ccco2)cc1Cl`: the inhibition was 56.5% (active) in assay [1] and 38% (active) in assay [4]. Further, the fluorescence ratio (Tl flux) in assay [2] is 0.494. In addition, the compound was called inactive in assay [3].
In the case of `Cc1ccccc1OCC(=O)Nc1ccc(N2CCN(C(=O)C(C)C)CC2)c(Cl)c1`, the inhibition in assay [1] was 57.5% (active); in assay [4], 51% (active). Besides, in assay [2], the fluorescence ratio (Tl flux) was 0.503.
For the compound `COC(=O)c1ccc(NC(=O)Nc2ccc(C)cc2)cc1`, in assay [1], the inhibition was 62.5% (active). In addition, in assay [2], the fluorescence ratio (Tl flux) is 0.504. Also, the outcome in assay [3] and in assay [4] was inactive.
On to `CC(=O)N1CCCc2cc(S(=O)(=O)N3CCCC(C(=O)N4CCN(c5cccc(Cl)c5)CC4)C3)ccc21` (stereo not drawn), for which the results for the inhibition in assay [1], in assay [3] and in assay [4] were 126% (active), 134% (active) and 140% (active), respectively. Also, the fluorescence ratio (Tl flux) in assay [2] is 0.436.
As to `O=C(Nc1ccc(Cl)cc1)Nc1ccc(Oc2cccnc2)nc1`, in assay [1], the inhibition is 56% (active). The fluorescence ratio (Tl flux) in assay [2] is 0.487. Moreover, the outcome in assay [4] was inactive.
Consider `COc1ccc(-c2cc(C(F)(F)F)nc(S(C)(=O)=O)n2)cc1OC`, for which the inhibition in assay [1] was 27% (active); in assay [4], 77.5% (active). In assay [2], the fluorescence ratio (Tl flux) is 0.445. In addition, the compound was called inactive in assay [3].
In the case of `COc1cc(NC(=O)c2ccccc2NS(=O)(=O)c2ccc(Cl)s2)cc(OC)c1`, in assay [1], the inhibition was 102% (active). Further, the fluorescence ratio (Tl flux) in assay [2] was 0.419. The result in assay [3] and in assay [4] was inactive.
Regarding `CCC(=C/c1sc2ccc3ccccc3c2[n+]1C)/C=C1\Sc2ccc3ccccc3c2N1C`, the inhibition in assay [1] is 57.5% (active); in assay [3] it was 59% (active); in assay [4], 64% (active). For the same compound, in assay [2], the fluorescence ratio (Tl flux) is 0.508.
Regarding `O=C(NC(=S)Nc1ccccc1C(=O)O)c1ccc(-c2ccc(Br)cc2)o1`, the inhibition in assay [1] is 56% (active); in assay [4] it was 78% (active). For the same compound, the fluorescence ratio (Tl flux) in assay [2] is 0.46. For the same compound, the call in assay [3] was inactive.
Consider `CSc1nccc(NC(=O)c2ccc(C(C)(C)C)cc2)n1`, for which the inhibition in assay [1] was 153% (active); in assay [3] it was 105% (active); in assay [4] it was 144% (active). Also, the fluorescence ratio (Tl flux) in assay [2] is 0.366 (active).
Take `O=C(NCC(F)(F)F)Nc1nnc(C(F)(F)F)s1`: in assay [1], the inhibition was 26% (active). The fluorescence ratio (Tl flux) in assay [2] was 0.557. Also, the call in assay [3] and in assay [4] was inactive.
As to `Cc1ccccc1C(=O)OC1OC(=O)C(Cl)=C1Nc1ccccc1` (stereo not drawn), the inhibition in assay [1] was 79% (active); in assay [4] it was 65% (active). Further, the fluorescence ratio (Tl flux) in assay [2] was 0.434.
As for `Cc1nnc(SC(C(=O)Nc2cc(Cl)cc(Cl)c2)c2ccccc2)[nH]c1=O` (stereo not drawn), in assay [1], the inhibition is 43% (active). The fluorescence ratio (Tl flux) in assay [2] was 0.471. Moreover, the result in assay [4] was inactive.
For `CS(=O)(=O)N(CC(=O)Nc1ccc(Cl)c(Cl)c1)C1CCCCC1`, the figures for the inhibition in assay [1] and in assay [3] were 56.5% (active) and 63.3% (active), respectively. Moreover, in assay [2], the fluorescence ratio (Tl flux) is 0.476. The outcome in assay [4] was inactive.
With `O=C(NCCc1ccccc1)c1ccc2c(c1)N(Cc1ccccc1)CCS2`, the results for the inhibition in assay [1], in assay [3] and in assay [4] were 71.5% (active), 101% (active) and 72% (active), respectively. In addition, in assay [2], the fluorescence ratio (Tl flux) is 0.426.
The corresponding values for `CC(C(=O)NCC1CCCCC1)N(C)Cc1cccc(Cl)c1` (stereo not drawn) are 62% (active), 76% (active), 84% (active) and 0.435.
Take `O=C(Nc1ccc2ccccc2c1)Nc1ccc2snnc2c1`: the inhibition in assay [1] was 41.5% (active). Also, the fluorescence ratio (Tl flux) in assay [2] was 0.539. The result in assay [3] and in assay [4] was inactive.
Take `Cc1nc(Nc2ccc3c(c2)OCCO3)c2nnn(Cc3ccccc3Cl)c2n1`: the inhibition was 83% (active) in assay [1], 96% (active) in assay [3] and 102% (active) in assay [4]. Moreover, in assay [2], the fluorescence ratio (Tl flux) is 0.413.
The corresponding values for `Cc1ccc(N2CCN(S(=O)(=O)c3ccc(F)cc3)CC2)c(C)c1` are 79% (active), 94% (active), 69.5% (active) and 0.406.
With `CCOC(=O)c1c(NC(=O)C(C)Sc2c[nH]c3ccccc23)sc2c1CCC2` (stereo not drawn), the inhibition in assay [1] was 124% (active); in assay [3], 105% (active); in assay [4] it was 155% (active). Further, in assay [2], the fluorescence ratio (Tl flux) is 0.415.
For `CC(C)OC(=O)C(C#N)c1nc2ccccc2nc1N1CCN(Cc2ccccc2)CC1` (stereo not drawn), the inhibition in assay [1] was 148% (active); in assay [3], 100% (active). The fluorescence ratio (Tl flux) in assay [2] was 0.382. Further, the result in assay [4] was inactive.
On to `COc1cccc(-c2cnc(OC(C)(C)C)nc2OC(C)(C)C)c1`, for which the figures for the inhibition in assay [1], in assay [3] and in assay [4] were 75% (active), 61% (active) and 94.5% (active), respectively. For the same compound, the fluorescence ratio (Tl flux) in assay [2] was 0.462.
As for `COC(=O)c1cc(NC(=O)c2cc(C(C)(C)C)nn2Cc2cccc(C)c2)ccc1N1CCOCC1`, the inhibition in assay [1] is 77% (active); in assay [3], 80.3% (active); in assay [4] it was 154% (active). Moreover, the fluorescence ratio (Tl flux) in assay [2] is 0.333 (active).
`Oc1ccc2ccc3cccc[n+]3c2c1`: the fluorescence ratio (Tl flux) in assay [2] was 0.012 (active). The compound was called inactive in assay [3] and in assay [4].
Regarding `COc1ccc(S(=O)(=O)/N=C2\C=C(NS(=O)(=O)c3ccccc3)C(=O)c3ccccc32)cc1`, the inhibition in assay [1] is 31.5% (active). Moreover, the fluorescence ratio (Tl flux) in assay [2] is 0.44. In addition, the compound was classed as inactive in assay [3] and in assay [4].
As for `Cc1cccc(-c2nc3ccc(C(=O)NCCN4CCN(C)CC4)cc3nc2-c2cccc(C)c2)c1`, the inhibition in assay [1] is 63% (active); in assay [3], 107% (active); in assay [4], 118% (active). In addition, in assay [2], the fluorescence ratio (Tl flux) is 0.34 (active).
Regarding `CCOC(=O)c1ccc(NC(=O)Cn2cnc3cc(C)c(C)cc32)cc1`, the inhibition in assay [1] is 60% (active); in assay [4] it was 55% (active). Moreover, in assay [2], the fluorescence ratio (Tl flux) is 0.481. In addition, in assay [3], the result was inactive.

What is called inhibition is the drop in the measured response relative to a control, in per cent.
